# Test results as given in ChEMBL document CHEMBL4373708 (J Med Chem, 2019).
# The source made the active and inactive calls. The rule behind the calls is not given here.
# Experiments:
# [1] = biological target: T1, Solute carrier family 26 member 6 (Mus musculus) (UniProt Q8CIW6); assay: Inhibition of mouse slc26a6 expressed in FRT cells co-expressing EYFP-H148Q/I152L/F46L assessed as reduction in protein-mediated chloride/iodide exchange at 10 uM preincubated for 10 mins followed by NaI-substituted PBS addition and measured by YFP-based fluorescence assay; assay type: cell-based
# T1 sequence (whole entry): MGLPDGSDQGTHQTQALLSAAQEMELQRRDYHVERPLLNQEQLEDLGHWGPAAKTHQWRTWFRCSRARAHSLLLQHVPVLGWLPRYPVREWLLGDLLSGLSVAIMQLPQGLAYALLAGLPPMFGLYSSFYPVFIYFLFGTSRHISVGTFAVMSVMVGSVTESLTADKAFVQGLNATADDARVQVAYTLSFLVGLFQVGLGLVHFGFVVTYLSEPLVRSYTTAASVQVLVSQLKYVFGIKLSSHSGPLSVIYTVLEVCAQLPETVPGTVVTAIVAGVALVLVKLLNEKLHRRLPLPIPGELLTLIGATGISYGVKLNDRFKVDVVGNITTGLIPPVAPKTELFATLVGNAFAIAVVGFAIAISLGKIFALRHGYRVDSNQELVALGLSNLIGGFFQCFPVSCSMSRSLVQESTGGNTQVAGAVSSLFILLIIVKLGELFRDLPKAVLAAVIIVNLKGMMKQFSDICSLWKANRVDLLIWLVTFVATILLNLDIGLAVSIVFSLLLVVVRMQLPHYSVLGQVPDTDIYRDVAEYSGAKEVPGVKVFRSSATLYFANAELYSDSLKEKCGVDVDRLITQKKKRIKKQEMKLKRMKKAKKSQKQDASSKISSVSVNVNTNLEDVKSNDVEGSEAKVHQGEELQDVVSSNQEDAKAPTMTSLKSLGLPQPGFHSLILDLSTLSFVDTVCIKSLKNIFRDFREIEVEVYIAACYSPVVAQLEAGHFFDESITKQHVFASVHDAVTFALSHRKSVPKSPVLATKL
# How it was run: (§1)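 FRT cells expressing the given slc26 transporter plus EYFP-H148Q/I152L/F46L were preincubated 10 min with 0 or 10 µM compound in PBS. Iodide-substituted PBS was then added (140 mM NaCl replaced by NaI). The rate of YFP fluorescence quenching gave chloride/iodide exchange.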
# [2] = biological target: T2, Chloride anion exchanger (Mus musculus, UniProt Q9WVC8)
# T2 sequence (Q9WVC8 whole entry): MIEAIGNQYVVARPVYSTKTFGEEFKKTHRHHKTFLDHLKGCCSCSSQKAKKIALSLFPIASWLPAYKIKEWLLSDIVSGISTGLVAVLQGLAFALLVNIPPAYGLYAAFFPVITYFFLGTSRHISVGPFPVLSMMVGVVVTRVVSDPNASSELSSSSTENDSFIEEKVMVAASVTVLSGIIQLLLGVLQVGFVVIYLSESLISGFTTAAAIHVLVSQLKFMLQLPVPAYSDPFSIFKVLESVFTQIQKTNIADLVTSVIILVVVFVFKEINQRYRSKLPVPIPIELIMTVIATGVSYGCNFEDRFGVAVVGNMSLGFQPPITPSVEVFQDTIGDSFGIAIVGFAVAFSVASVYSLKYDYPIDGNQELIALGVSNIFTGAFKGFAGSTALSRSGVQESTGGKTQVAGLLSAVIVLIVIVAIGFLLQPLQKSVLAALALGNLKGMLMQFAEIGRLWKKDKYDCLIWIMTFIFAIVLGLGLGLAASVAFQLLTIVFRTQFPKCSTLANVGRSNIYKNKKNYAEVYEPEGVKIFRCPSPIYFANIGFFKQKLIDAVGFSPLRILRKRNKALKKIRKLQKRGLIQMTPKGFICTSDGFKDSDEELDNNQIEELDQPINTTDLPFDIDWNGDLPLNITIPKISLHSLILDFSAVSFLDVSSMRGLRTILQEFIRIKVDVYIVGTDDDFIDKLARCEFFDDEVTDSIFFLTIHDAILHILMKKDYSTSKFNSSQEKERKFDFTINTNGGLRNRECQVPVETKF
# [3] = biological target: T3, Pendrin (Mus musculus) (UniProt Q9R155); assay: Inhibition of mouse slc26a4 expressed in FRT cells co-expressing EYFP-H148Q/I152L/F46L assessed as reduction in protein-mediated chloride/iodide exchange at 10 uM preincubated for 10 mins followed by NaI-substituted PBS addition and measured by YFP-based fluorescence assay; assay type: cell-based; how it was run: as §1
# T3 sequence (whole entry): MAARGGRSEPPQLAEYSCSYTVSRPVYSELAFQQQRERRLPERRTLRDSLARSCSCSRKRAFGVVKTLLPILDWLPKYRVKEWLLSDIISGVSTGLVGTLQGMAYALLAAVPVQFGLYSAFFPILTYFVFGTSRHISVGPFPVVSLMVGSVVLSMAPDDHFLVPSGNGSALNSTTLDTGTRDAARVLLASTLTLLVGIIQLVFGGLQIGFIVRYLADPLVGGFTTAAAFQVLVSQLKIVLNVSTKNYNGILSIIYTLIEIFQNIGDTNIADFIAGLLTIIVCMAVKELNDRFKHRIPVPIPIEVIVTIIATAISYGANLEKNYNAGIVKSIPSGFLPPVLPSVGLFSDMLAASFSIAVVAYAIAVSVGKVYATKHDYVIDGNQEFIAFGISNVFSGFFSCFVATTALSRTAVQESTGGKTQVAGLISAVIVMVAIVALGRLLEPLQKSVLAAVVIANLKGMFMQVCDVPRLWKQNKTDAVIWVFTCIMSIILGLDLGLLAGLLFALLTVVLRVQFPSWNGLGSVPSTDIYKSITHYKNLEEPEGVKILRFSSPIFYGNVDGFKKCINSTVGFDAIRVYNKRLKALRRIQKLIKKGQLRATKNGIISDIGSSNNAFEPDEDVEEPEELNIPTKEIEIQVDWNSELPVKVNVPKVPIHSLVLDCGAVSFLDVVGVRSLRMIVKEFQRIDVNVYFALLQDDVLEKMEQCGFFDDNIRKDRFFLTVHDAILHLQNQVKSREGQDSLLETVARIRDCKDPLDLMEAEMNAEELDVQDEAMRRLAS
inhibition [1],IC50 [2],inhibition [3],Compound
inactive,35 nM,inactive,Cc1c(CC(=O)O)c(=O)oc2c(C)c(OCc3cccc(I)c3)ccc12
inactive,23 nM,inactive,Cc1c(CC(=O)O)c(=O)oc2c(C)c(OCc3cccc(C(F)(F)F)c3)ccc12
